According to ChEMBL document CHEMBL4354869, “pH-Dependent Grafting of Cancer Cells with Antigenic Epitopes Promotes Selective Antibody-Mediated Cytotoxicity” (J Med Chem, 2020):
Calls of active or inactive are those of the source. The calls are words filed in the database; no cut-off is given here. Square brackets hold non-standard residues; d marks the D form. Peptide text beside a SMILES is read from it. * marks the point of attachment. Dnp = O=[N+]([O-])c1ccc(*)c([N+](=O)[O-])c1; Gla = N[C@@H](CC(C(=O)O)C(=O)O)C(=O)O; Aad = N[C@@H](CCCC(=O)O)C(=O)O

Legend:
MDA-MB-231 [1] = test: Induction of opsonization in human MDA-MB-231 cells assessed as increase in recruitment of anti-FITC antibody to cell surface at 1 uM measured after 5 to 10 mins at pH 6 to 7.4 by Alexa Fluor 647 conjugated anti-FITC antibody based flow cytometry; type: functional
In short: (§1)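 Cells in suspension (350000 MDA-MB-231) given 1 μM pH-adjusted conjugate for 5 or 10 min at 37 °C, pH 7.4 or 6.0, washed, then Alexa Fluor 647 anti-FITC mouse mAb in PBS/10% FBS 30 min at 4 °C, PFA-fixed. Flow cytometry, ≥3000 events; fold over pH 7.4 antibody-only cells; mean ± SEM, n = 3.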

Lipid bilayer [2] = test: Binding affinity to POPC large unilamellar vesicle at 1:300 ratio measured after 30 mins at pH 5 to 7.4 by tryptophan fluorescence spectroscopic analysis
In short: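 Peptide (7 μM final, from 20 μM stock in 5 mM sodium phosphate pH 8.0) with extruded 100 nm POPC LUVs at 1:300; pH set with HCl, 30 min RT before tryptophan emission spectra were recorded.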

MDA-MB-231 [3] = test: Induction of opsonization in human MDA-MB-231 cells assessed as increase in recruitment of anti-FITC antibody to cell surface at 1 uM measured after 5 to 10 mins at pH 6 by Alexa Fluor 647 conjugated anti-FITC antibody based flow cytometry relative to pH 7.4; type: functional; in short: as §1
Lipid bilayer [4] = test: Binding affinity to POPC large unilamellar vesicle at 1:300 ratio measured after 30 mins at pH 5 by circular dichroism spectroscopic analysis
In short: (§2)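 Peptide (20 μM stock in 5 mM sodium phosphate pH 8.0; 7 μM final) mixed with POPC LUVs (extruded, 100 nm pores) at 1:300, pH lowered with HCl, 30 min RT. Far-UV CD 260–200 nm in 0.1 cm cuvette, ≥5 scans averaged, liposome spectrum subtracted; expressed as mean residue molar ellipticity.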

MDA-MB-231 [5] = test: Induction of opsonization in human MDA-MB-231 cells assessed as increase in recruitment of anti-DNP antibody to cell surface at 1 uM measured after 5 to 10 mins at pH 6 to 7.4 by AlexaFluor-488-conjugated anti-DNP antibody based flow cytometry; type: functional
In short: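 Conjugate pre-incubated 1 h RT at 20 μM in 5 mM sodium phosphate pH 9.0, diluted, then pH adjusted with citrate buffer. MDA-MB-231 (350000 cells, suspension) exposed to 1 μM for 5 or 10 min, 37 °C, pH 7.4 or 6.0, washed, stained with 25 μg/mL anti-DNP-A488 30 min at 4 °C, PFA-fixed. Flow cytometry, ≥3000 events; fold over pH 7.4 antibody-only cells.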

Lipid bilayer [6] = test: Binding affinity to POPC large unilamellar vesicle at 1:300 ratio measured after 30 mins at pH 5 to 7.4 by circular dichroism spectroscopic analysis; in short: as §2
[7] = Drug internalization in human MDA-MB-231 cells assessed as increase in fluorescence at 1 uM measured after 30 mins at pH 6 to 7.4 in presence of FITC-labeled anti-human IgG by flow cytometric method; type: ADME, cell-based; settings: mda-mb-231, pH 6, 0.5 h
In short: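 Control for specificity: MDA-MB-231 treated with 1 μM conjugate at pH 7.4 or 6.0 (5–10 min, 37 °C), washed, then incubated ± 25 μg/mL FITC anti-human IgG in PBS/10% FBS, 30 min at 4 °C, fixed, read by flow cytometry.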

Activity (Lipid bilayer [2])	Activity (Lipid bilayer [4])	Activity (Lipid bilayer [6])	Drug uptake [7]	Compound	Activity (MDA-MB-231 [1])	fold change (FC) (MDA-MB-231 [3])	Activity (MDA-MB-231 [5])
Active	–	–	–	CC[C@H](C)[C@H](NC(=O)[C@@H]1CCCN1C(=O)[C@H](CC(N)=O)NC(=O)[C@H](CCC(N)=O)NC(=O)[C@H](CCC(=O)O)NC(=O)[C@H](CSC1CC(=O)N(CCC(=O)NOCCOCCOCCOCCOCCOCCOCCOCCOCCOCCOCCOCCC(=O)NCCCNC(=O)c2ccc(-c3c4ccc(=O)cc-4oc4cc(O)ccc34)c(C(=O)O)c2)C1=O)NCC(N)=O)C(=O)N[C@@H](Cc1ccc(O)cc1)C(=O)N[C@@H](Cc1c[nH]c2ccccc12)C(=O)N[C@@H](C)C(=O)N[C@@H](CCCNC(=N)N)C(=O)N[C@@H](Cc1ccc(O)cc1)C(=O)N[C@@H](C)C(=O)N[C@@H](CC(=O)O)C(=O)N[C@@H](Cc1c[nH]c2ccccc12)C(=O)N[C@@H](CC(C)C)C(=O)N[C@@H](Cc1ccccc1)C(=O)N[C@H](C(=O)N[C@H](C(=O)N1CCC[C@H]1C(=O)N[C@@H](CC(C)C)C(=O)N[C@@H](CC(C)C)C(=O)N[C@@H](CC(C)C)C(=O)N[C@@H](CC(C)C)C(=O)N[C@@H](CCC(=O)O)C(=O)N[C@@H](CC(C)C)C(=O)N[C@@H](C)C(=O)N[C@@H](CC(C)C)C(=O)N[C@@H](CC(C)C)C(=O)N[C@H](C(=O)N[C@@H](CC(=O)O)C(=O)N[C@@H](C)C(=O)N[C@@H](CC(=O)O)C(=O)N[C@@H](CCC(=O)O)C(=O)NCC(=O)N[C@H](C(=O)NCC(N)=O)[C@@H](C)O)C(C)C)[C@@H](C)O)[C@@H](C)O (some centres undefined)	Active	2.9	–
–	–	Active	Not Active	CC[C@H](C)[C@H](NC(=O)[C@@H]1CCCN1C(=O)[C@H](CC(N)=O)NC(=O)[C@H](CCC(N)=O)NC(=O)[C@H](CCC(=O)O)NC(=O)[C@@H](N)CCCCNc1ccc([N+](=O)[O-])cc1[N+](=O)[O-])C(=O)N[C@@H](Cc1ccc(O)cc1)C(=O)N[C@@H](Cc1c[nH]c2ccccc12)C(=O)N[C@@H](C)C(=O)N[C@@H](CCCNC(=N)N)C(=O)N[C@@H](Cc1ccc(O)cc1)C(=O)N[C@@H](C)C(=O)N[C@@H](CC(C(=O)O)C(=O)O)C(=O)N[C@@H](Cc1c[nH]c2ccccc12)C(=O)N[C@@H](CC(C)C)C(=O)N[C@@H](Cc1ccccc1)C(=O)N[C@H](C(=O)N[C@H](C(=O)N1CCC[C@H]1C(=O)N[C@@H](CC(C)C)C(=O)N[C@@H](CC(C)C)C(=O)N[C@@H](CC(C)C)C(=O)N[C@@H](CC(C)C)C(=O)N[C@@H](CCCC(=O)O)C(=O)N[C@@H](CC(C)C)C(=O)N[C@@H](C)C(=O)N[C@@H](CC(C)C)C(=O)N[C@@H](CC(C)C)C(=O)N[C@H](C(=O)N[C@@H](CC(=O)O)C(=O)N[C@@H](C)C(=O)N[C@@H](CC(=O)O)C(=O)N[C@@H](CCC(=O)O)C(=O)NCC(=O)N[C@H](C(=O)NCC(N)=O)[C@@H](C)O)C(C)C)[C@@H](C)O)[C@@H](C)O (H-K(Dnp)EQNPIYWARYA[Gla]WLFTTPLLLL[Aad]LALLVDADEGTG-NH2)	–	–	Active

Further lines, the compound ahead of its results:

Compound	Activity (Lipid bilayer [2])	Activity (Lipid bilayer [4])	Activity (Lipid bilayer [6])	Drug uptake [7]	Activity (MDA-MB-231 [1])	fold change (FC) (MDA-MB-231 [3])	Activity (MDA-MB-231 [5])
CC[C@H](C)[C@H](NC(=O)[C@@H]1CCCN1C(=O)[C@H](CC(N)=O)NC(=O)[C@H](CCC(N)=O)NC(=O)[C@H](CCC(=O)O)NC(=O)[C@H](CSC1CC(=O)N(CCC(=O)NOCCOCCOCCOCCOCCOCCC(=O)NCCCNC(=O)c2ccc(-c3c4ccc(=O)cc-4oc4cc(O)ccc34)c(C(=O)O)c2)C1=O)NCC(N)=O)C(=O)N[C@@H](Cc1ccc(O)cc1)C(=O)N[C@@H](Cc1c[nH]c2ccccc12)C(=O)N[C@@H](C)C(=O)N[C@@H](CCCNC(=N)N)C(=O)N[C@@H](Cc1ccc(O)cc1)C(=O)N[C@@H](C)C(=O)N[C@@H](CC(=O)O)C(=O)N[C@@H](Cc1c[nH]c2ccccc12)C(=O)N[C@@H](CC(C)C)C(=O)N[C@@H](Cc1ccccc1)C(=O)N[C@H](C(=O)N[C@H](C(=O)N1CCC[C@H]1C(=O)N[C@@H](CC(C)C)C(=O)N[C@@H](CC(C)C)C(=O)N[C@@H](CC(C)C)C(=O)N[C@@H](CC(C)C)C(=O)N[C@@H](CC(=O)O)C(=O)N[C@@H](CC(C)C)C(=O)N[C@@H](C)C(=O)N[C@@H](CC(C)C)C(=O)N[C@@H](CC(C)C)C(=O)N[C@H](C(=O)N[C@@H](CC(=O)O)C(=O)N[C@@H](C)C(=O)N[C@@H](CC(=O)O)C(=O)N[C@@H](CCC(=O)O)C(=O)NCC(=O)N[C@H](C(=O)NCC(N)=O)[C@@H](C)O)C(C)C)[C@@H](C)O)[C@@H](C)O (some centres undefined)	Active	–	–	–	Active	–	–
CC[C@H](C)[C@H](NC(=O)[C@@H]1CCCN1C(=O)[C@H](CC(N)=O)NC(=O)[C@H](CCC(N)=O)NC(=O)[C@H](CCC(=O)O)NC(=O)[C@H](CSC1CC(=O)N(CCC(=O)NOCCOCCOCCOCCOCCOCCOCCOCCOCCOCCOCCOCCOCCOCCOCCOCCOCCOCCOCCOCCOCCOCCOCCOCCC(=O)NCCCNC(=O)c2ccc(-c3c4ccc(=O)cc-4oc4cc(O)ccc34)c(C(=O)O)c2)C1=O)NCC(N)=O)C(=O)N[C@@H](Cc1ccc(O)cc1)C(=O)N[C@@H](Cc1c[nH]c2ccccc12)C(=O)N[C@@H](C)C(=O)N[C@@H](CCCNC(=N)N)C(=O)N[C@@H](Cc1ccc(O)cc1)C(=O)N[C@@H](C)C(=O)N[C@@H](CC(=O)O)C(=O)N[C@@H](Cc1c[nH]c2ccccc12)C(=O)N[C@@H](CC(C)C)C(=O)N[C@@H](Cc1ccccc1)C(=O)N[C@H](C(=O)N[C@H](C(=O)N1CCC[C@H]1C(=O)N[C@@H](CC(C)C)C(=O)N[C@@H](CC(C)C)C(=O)N[C@@H](CC(C)C)C(=O)N[C@@H](CC(C)C)C(=O)N[C@@H](CC(=O)O)C(=O)N[C@@H](CC(C)C)C(=O)N[C@@H](C)C(=O)N[C@@H](CC(C)C)C(=O)N[C@@H](CC(C)C)C(=O)N[C@H](C(=O)N[C@@H](CC(=O)O)C(=O)N[C@@H](C)C(=O)N[C@@H](CC(=O)O)C(=O)N[C@@H](CCC(=O)O)C(=O)NCC(=O)N[C@H](C(=O)NCC(N)=O)[C@@H](C)O)C(C)C)[C@@H](C)O)[C@@H](C)O (some centres undefined)	Active	Active	–	–	Active	–	–
CC[C@H](C)[C@H](NC(=O)[C@@H]1CCCN1C(=O)[C@H](CC(N)=O)NC(=O)[C@H](CCC(N)=O)NC(=O)[C@H](CCC(=O)O)NC(=O)[C@@H](N)CCCCNc1ccc([N+](=O)[O-])cc1[N+](=O)[O-])C(=O)N[C@@H](Cc1ccc(O)cc1)C(=O)N[C@@H](Cc1c[nH]c2ccccc12)C(=O)N[C@@H](C)C(=O)N[C@@H](CCCNC(=N)N)C(=O)N[C@@H](Cc1ccc(O)cc1)C(=O)N[C@@H](C)C(=O)N[C@@H](CC(=O)O)C(=O)N[C@@H](Cc1c[nH]c2ccccc12)C(=O)N[C@@H](CC(C)C)C(=O)N[C@@H](Cc1ccccc1)C(=O)N[C@H](C(=O)N[C@H](C(=O)N1CCC[C@H]1C(=O)N[C@@H](CC(C)C)C(=O)N[C@@H](CC(C)C)C(=O)N[C@@H](CC(C)C)C(=O)N[C@@H](CC(C)C)C(=O)N[C@@H](CC(=O)O)C(=O)N[C@@H](CC(C)C)C(=O)N[C@@H](C)C(=O)N[C@@H](CC(C)C)C(=O)N[C@@H](CC(C)C)C(=O)N[C@H](C(=O)N[C@@H](CC(=O)O)C(=O)N[C@@H](C)C(=O)N[C@@H](CC(=O)O)C(=O)N[C@@H](CCC(=O)O)C(=O)NCC(=O)N[C@H](C(=O)NCC(N)=O)[C@@H](C)O)C(C)C)[C@@H](C)O)[C@@H](C)O (H-K(Dnp)EQNPIYWARYADWLFTTPLLLLDLALLVDADEGTG-NH2)	–	–	Active	Not Active	–	–	Active
